An excerpt weighted towards active compounds, which were near 4.1% of everything screened.
Kir21 inh: Kir2.1 (mouse) channel inhibition | HEK293-Kir2.1, FluxOR thallium flux fluorescence; stronger effect = lower value | B-score at 10 µM | 310,000 tested, 0.85% active;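 active = fluorescence ratio B-score at or below minus 3 SD of library scores, with starting-brightness B-score within 2 SD, cut at about -4.2 in these data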;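 note: channel flux triggered by added potassium and thallium sulfate stimulus; B-score of peak minus minimum fluorescence over baseline after thallium stimulus; more negative B-score means stronger Kir2.1 block with less thallium influx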
Target sequence (P35561 whole entry, looked up): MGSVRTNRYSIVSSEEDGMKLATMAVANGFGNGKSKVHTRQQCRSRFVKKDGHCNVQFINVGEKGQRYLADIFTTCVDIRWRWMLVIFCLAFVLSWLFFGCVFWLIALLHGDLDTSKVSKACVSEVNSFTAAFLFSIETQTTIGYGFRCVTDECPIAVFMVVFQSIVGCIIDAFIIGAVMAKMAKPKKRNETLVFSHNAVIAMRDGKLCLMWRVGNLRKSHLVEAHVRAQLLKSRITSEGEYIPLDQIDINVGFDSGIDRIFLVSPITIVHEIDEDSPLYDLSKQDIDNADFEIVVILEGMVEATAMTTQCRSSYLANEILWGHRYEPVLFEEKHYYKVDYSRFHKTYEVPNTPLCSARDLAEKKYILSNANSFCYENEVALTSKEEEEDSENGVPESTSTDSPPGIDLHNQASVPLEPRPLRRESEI
MrgX1 ag: activates human MrgX1 receptor signaling | Q96LB2 | MrgX1-HEK293 cells, Fluo-4 calcium fluorescence, agonist mode; stronger effect = higher value | B-score at 10 µM | 310,000 tested, 0.44% active;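 active = calcium response B-score plate-corrected fluorescence ratio at least 3 library SD, with starting fluorescence B-score inside 5 SD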
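Material: HEK293 cells stably expressing human MrgX1 receptor | Quantity: 15,000 cells per well | Times: Cells plated overnight, dye loaded 0.5 h 37 °C, 0.5 h room temperature | Measured by: Kinetic Fluo-4 NW fluorescence of intracellular calcium | Control set: Positive and negative controls per plate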
MrgX1 antag: blocks BAM8-22 activation of human MrgX1 receptor | Q96LB2 | MRGX1-HEK293 calcium flux, Fluo-4, BAM8-22 antagonism; stronger effect = lower value | B-score at 10 µM | 310,000 tested, 1.3% active;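 active = calcium-response B-score plate-corrected more than 3 library SD below zero, starting fluorescence within 5 deviations, no agonist response on first addition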;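 note: peak minus trough fluorescence over baseline after final BAM8-22 challenge near maximal dose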
RGS4 pot: potentiators or activators of RGS4 | HEK293 M3R/inducible RGS4, carbachol calcium flux Fluo4; stronger effect = lower value | B-score at 10 µM | 310,000 tested, 0.92% active | AID 463111;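 active = B-score of the integrated calcium signal more than 4 SD below the library mean, with starting fluorescence not abnormally high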;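 note: negative B-score means reduced calcium response which marks RGS4 activation or potentiation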
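Assay system: Inducible-RGS4 HEK293 cells carrying M3 receptor | Schedule: Compound preincubation 20 min at room temperature before agonist | Signal: Kinetic calcium fluorescence imaging with Fluo4-AM dye, 2 µM | Read-out basis: B score from integrated fluorescence ratio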
RGS4 inh: human RGS4 inhibition. 310,000 tested, 0.45% active. P49798. HEK293 M3R/RGS4 inducible, Fluo-4 calcium flux; stronger effect = higher value; triggered by carbachol at its EC20. B-score at 10 µM. AID 463165;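 active = B-score, a plate-corrected calcium signal, over three deviations above library mean, with baseline fluorescence within five deviations of library mean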;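 note: RGS4 expression induced by doxycycline in cells with stable M3 receptor; B-score is computed from the integrated fluorescence ratio over baseline after carbachol; higher B-score means a larger calcium signal and so more RGS4 inhibition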
Target sequence (P49798 whole entry, looked up): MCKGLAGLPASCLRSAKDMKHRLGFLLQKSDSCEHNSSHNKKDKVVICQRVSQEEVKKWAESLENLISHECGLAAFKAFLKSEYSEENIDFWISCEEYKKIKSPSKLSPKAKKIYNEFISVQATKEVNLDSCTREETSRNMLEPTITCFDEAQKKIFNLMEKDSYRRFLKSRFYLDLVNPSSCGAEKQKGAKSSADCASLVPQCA
MrgX1 PAM: human MrgX1 positive allosteric modulation, primary screen; MrgX1-HEK293, Fluo-4 calcium flux, FDSS; stronger effect = higher value; B-score at 10 µM; 310,000 tested, 0.63% active; AID 588675;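 active = plate-corrected calcium response at least 3 library SD above typical, normal starting fluorescence, not activating the receptor alone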;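 note: compound read alongside a low EC10 to EC30 dose of BAM8-22 agonist; peak minus trough fluorescence over baseline measured at the second addition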
MrgX1 antag conf: human MrgX1 receptor antagonism, re-confirmation screen; shares compounds with MrgX1 antag; MrgX1-HEK293, BAM8-22 calcium flux, Fluo-4; stronger effect = lower value; 2,300 tested, 19% active; AID 602420; remaining BAM8-22 calcium response % of control (stronger effect = lower value), % at 10 µM;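 active = remaining agonist calcium response no higher than 100% minus 3 SD of agonist-only control wells, with starting fluorescence near control levels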;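 note: agonist BAM8-22 given at a near maximal EC90 to ECmax level; peak minus minimum fluorescence divided by baseline after agonist addition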
HEK293 Ca flux: activity in parental HEK293 cells lacking MrgX1; shares compounds with MrgX1 antag; Fluo-4 calcium fluorescence, FDSS; fluorescence ratio F(max-min)/F0 at 10 µM; 4,000 tested, 2% active; AID 624111;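 active = duplicate-averaged calcium fluorescence ratio at least three times the standard deviation of buffer wells, a nonspecific response in parental cells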
HEK293 Ca counter: MrgX1 allosteric activator counter-screen hit in parental HEK293 cells; fluorescence ratio F(max-min)/F0 at 10 µM; parental HEK293 calcium flux, Fluo-4 fluorescence ratio; stronger effect = higher value; shares compounds with MrgX1 antag; 4,000 tested, 0.4% active; AID 624114;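 active = calcium fluorescence ratio, averaged over duplicates, at least 3 SD of the buffer-well ratio, meaning a nonspecific response in receptor-free cells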;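 note: untransfected parental HEK293 lacking MrgX1 used as counterscreen for MrgX1 allosteric activators; fluorescence change taken during the second addition on a kinetic imager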
HEK293 Ca cntr2: activity in parental HEK293 cells lacking MrgX1 receptor | AID 624115 | shares compounds with MrgX1 antag | 4,000 tested, 8.7% active | Fluo-4 calcium fluorescence (FDSS); stronger effect = higher value | fluorescence ratio F(max-min)/F0 at 10 µM;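 active = calcium fluorescence ratio at least three times the spread of buffer wells, meaning a non-specific response in parental cells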
Of the large screens only hits and unclear results are named; the others gave an inactive call (follow-up assays come after a bar, where shown).

O=C(Nc1ccccc1)Nc1cccc(C(F)(F)F)c1	MrgX1 antag -5.2 | MrgX1 antag conf 84% | HEK293 Ca flux inactive | HEK293 Ca counter inactive | HEK293 Ca cntr2 inactive
Cc1c(C(=O)N(C)C)c2cc(Cl)ccc2n1O	MrgX1 antag -5 | MrgX1 antag conf inactive | HEK293 Ca flux inactive | HEK293 Ca counter inactive | HEK293 Ca cntr2 inactive
CC(=O)Nc1ccc(NC(=O)COC(=O)Cc2c[nH]c3ccccc23)cc1	MrgX1 antag -6 | MrgX1 antag conf inactive | HEK293 Ca flux inactive | HEK293 Ca counter inactive | HEK293 Ca cntr2 inactive
CCOC(=O)c1cc([N+](=O)[O-])sc1NC(=O)c1ccc(S(=O)(=O)N2CC3(C)CC2CC(C)(C)C3)cc1 (centres undefined)	MrgX1 antag -11, RGS4 pot -9.1 | MrgX1 antag conf inactive | HEK293 Ca flux 0.48 | HEK293 Ca counter inactive | HEK293 Ca cntr2 inactive
COC(=O)c1cc(OC)c(OC)cc1NC(=S)N1CCCC1	none
Cc1ccc(S(=O)(=O)Nc2ccc(C(=O)NCc3ccccn3)cc2)cc1	none
C=CCn1c(SCC(=O)Nc2cc(C)on2)nnc1C1COc2ccccc2O1 (centres undefined)	MrgX1 antag -6.1 | MrgX1 antag conf 85% | HEK293 Ca flux inactive | HEK293 Ca counter inactive | HEK293 Ca cntr2 inactive
CC(C)Nc1ncnc2c1cnn2-c1ccccc1	MrgX1 antag -4.9 | MrgX1 antag conf inactive | HEK293 Ca flux inactive | HEK293 Ca counter inactive | HEK293 Ca cntr2 inactive
COC(=O)N1[C@H](Cc2ccccc2)C=C[C@]1(C)C(=O)O	none
COC(=O)C(Cc1c[nH]c2ccccc12)N1CCS(=O)(=O)CC1 (centres undefined)	MrgX1 antag -5.7 | MrgX1 antag conf inactive | HEK293 Ca flux inactive | HEK293 Ca counter inactive | HEK293 Ca cntr2 inactive
CCn1ccnc1CN1CCN(CCC(C)C)C(CCO)C1 (centres undefined)	MrgX1 antag -6.2 | MrgX1 antag conf inactive | HEK293 Ca flux inactive | HEK293 Ca counter inactive | HEK293 Ca cntr2 inactive
O=C(Nc1cnn(Cc2ccc(F)cc2)c1)c1noc2c1CCCC2	none
CC(Nc1nc(-c2ccc(F)cc2)cs1)c1nc2cc(Cl)c(N3CCCCC3)cc2n1CCCO (centres undefined)	none
Oc1ccc(C[C@@H]2CNCCN2CCc2cc(C(F)(F)F)cc(C(F)(F)F)c2)cc1	none
COc1ccc(NS(=O)(=O)c2cccc(C(=O)NCc3ccco3)c2)cc1	MrgX1 antag -6.54 | MrgX1 antag conf inactive | HEK293 Ca flux inactive | HEK293 Ca counter inactive | HEK293 Ca cntr2 55.4
CC(=O)NC1C(=O)N(CCN2CCOCC2)c2ccc(Br)cc21 (centres undefined)	MrgX1 antag -9.3 | MrgX1 antag conf inactive | HEK293 Ca flux inactive | HEK293 Ca counter inactive | HEK293 Ca cntr2 47
Cc1cccc(NC(=O)c2oc3ccc(S(=O)(=O)N4CCOCC4)cc3c2C)c1C	MrgX1 antag -4.76 | MrgX1 antag conf inactive | HEK293 Ca flux inactive | HEK293 Ca counter inactive | HEK293 Ca cntr2 inactive
Clc1ccc(-c2cc(CN3CCOCC3)no2)cc1	none
COc1cc(/C=N/NC2=NCCCCC2)ccc1O	none
Cc1cc(NC(=O)C2CCCN2C(=O)Nc2c(C)cccc2C)ccc1-n1cnnn1 (centres undefined)	none
Cc1nn(C)c(C)c1CN(Cc1nc(CCC(C)C)no1)C(C)C	MrgX1 antag -4.6 | MrgX1 antag conf inactive | HEK293 Ca flux inactive | HEK293 Ca counter inactive | HEK293 Ca cntr2 inactive
CN1C2CCC1CC(OC(=O)C(CO)c1ccccc1)C2 (centres undefined)	none (no result: Kir21 inh, RGS4 pot, RGS4 inh)
O=C(CCCn1c(=O)[nH]c2cc(Cl)ccc2c1=O)NCCCN1CCCC1=O	none
Cc1ccc(Cn2nc(C)c(NC(=O)CCCn3nc(C)c([N+](=O)[O-])c3C)c2C)cc1	none
O=C(NC1CCCN(c2ccc(C(F)(F)F)cn2)C1)c1ccnc(Cl)c1 (centres undefined)	MrgX1 antag -4.9 | MrgX1 antag conf 84% | HEK293 Ca flux inactive | HEK293 Ca counter inactive | HEK293 Ca cntr2 inactive
CCOC(=O)C1CCN(C(=O)CNC(=O)c2nn(-c3ccc(OC)cc3)c(=O)c3ccccc23)CC1	none
CC(C)Sc1nc2c(c(=O)n1C)SC(C)C2 (centres undefined)	MrgX1 antag -6.9 | MrgX1 antag conf inactive | HEK293 Ca flux inactive | HEK293 Ca counter inactive | HEK293 Ca cntr2 inactive
O=C(COC(=O)c1cnccn1)NCCc1ccc(Cl)cc1Cl	MrgX1 antag -5.9 | MrgX1 antag conf inactive | HEK293 Ca flux inactive | HEK293 Ca counter inactive | HEK293 Ca cntr2 inactive
Cc1ccc2oc(-c3cccc(N)c3)nc2c1	MrgX1 antag -6.24 | MrgX1 antag conf inactive | HEK293 Ca flux inactive | HEK293 Ca counter inactive | HEK293 Ca cntr2 inactive
COCCCn1c(C(=O)NCCN2CCOCC2)cc2c(=O)n3ccccc3nc21	none
CCOC(=O)C1CCCN(C(=O)CSCc2ccccc2)C1 (centres undefined)	MrgX1 antag -8.9 | MrgX1 antag conf inactive | HEK293 Ca flux inactive | HEK293 Ca counter inactive | HEK293 Ca cntr2 inactive
COc1ccc(C(=O)N[C@H](C(=O)OCC(=O)NC(=O)c2cccn2C)C(C)C)cc1	MrgX1 antag -4.8 | MrgX1 antag conf inactive | HEK293 Ca flux inactive | HEK293 Ca counter inactive | HEK293 Ca cntr2 inactive
CCNC(=S)N=Nc1c(O)[nH]c2ccc(C(C)C)cc12	none
O=C(N/N=C/c1ccc(Br)o1)c1cc([N+](=O)[O-])cc([N+](=O)[O-])c1	none
S=C(NCc1cccnc1)Nc1cc(Cl)cc(Cl)c1	MrgX1 antag -5.1 | MrgX1 antag conf 72% | HEK293 Ca flux inactive | HEK293 Ca counter inactive | HEK293 Ca cntr2 58
c1ccc(-c2csc3ncnc(NCc4ccccn4)c23)cc1	MrgX1 antag -5.6 | MrgX1 antag conf inactive | HEK293 Ca flux inactive | HEK293 Ca counter inactive | HEK293 Ca cntr2 inactive
COc1cc(NS(C)(=O)=O)ccc1Nc1c2ccccc2nc2ccccc12	MrgX1 antag -6.74 (no result: Kir21 inh, RGS4 pot, RGS4 inh) | MrgX1 antag conf inactive | HEK293 Ca flux inactive | HEK293 Ca counter inactive | HEK293 Ca cntr2 inactive
O=C(Cc1ccc(Cl)c(Cl)c1)Nc1ccccc1N1CCCC1	none
O=C1CCSc2ccc(Cl)cc2N1Cc1ccccc1	MrgX1 antag -4.6 | MrgX1 antag conf 75% | HEK293 Ca flux inactive | HEK293 Ca counter inactive | HEK293 Ca cntr2 inactive

Compound activity deposited in PubChem BioAssay by Johns Hopkins Ion Channel Center.
